Results from PubChem BioAssay AID651628 (The Scripps Research Institute Molecular Screening Center, 2012).
Active and inactive are the calls of the source.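 The calls were made as follows: active = at least one off-target enzyme showing weaker fluorescent probe labeling in any proteome panel; inactive = no off-target enzyme affected in any panel.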

Test system: Membrane Proteome
Assay: anti-target inhibition in MCF7 proteome, late-stage follow-up, selectivity assay for PAD4 inhibitor project, cell lysate, gel-based fluorescence, soluble and membrane fractions (AID 651628)
Details: CA-Rh gel-based ABPP, anti-target count, at 50 µM, active compounds read high
Procedure, shortened: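 Buffer or medium: DPBS; System: MCF7 soluble or membrane proteome; Quantity: proteome protein concentration of 1 mg/ml; Also added: CA-Rh probe, 10 µM; Times: compound pre-incubation 1 h, then probe labelling 1 h, both 25 °C; Control set: DMSO-only reference; Signal: SDS-PAGE separation with in-gel fluorescence scanning of labelled bands.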

Compound	number of anti-targets
COC(=O)c1cccc(-c2ccc3c(n2)C(=O)C(Br)=CC3=O)n1	> 5 (active)
COC(=O)c1cccc(-c2ccc3c(n2)C(=O)C(N)=CC3=O)n1	0 (inactive)
O=C1C(O)=C(O)C(=O)c2ncccc21	> 5 (active)
COC1=C(N)C(=O)c2ncccc2C1=O	0 (inactive)
COC1=CC(=O)c2nc(C#N)ccc2C1=O	> 5 (active)
O=C1C=C(Br)C(=O)c2ncccc21	> 5 (active)
NC1=CC(=O)c2cccnc2C1=O	0 (inactive)
NC1=CC(=O)c2ccc(-c3cccc(C(=O)O)n3)nc2C1=O	0 (inactive)
COC1=C(Br)C(=O)c2ncccc2C1=O	> 5 (active)
NC1=CC(=O)c2ccc(-c3ccccn3)nc2C1=O	0 (inactive)
COC1=C(N)C(=O)c2nc(-c3nc(C(=O)O)c(C)c(-c4ccc(OC)c(OC)c4O)c3N)ccc2C1=O	0 (inactive)
COC(=O)c1nc(C(=O)OC)c(NC(C)=O)c(-c2ccccc2Br)c1C	0 (inactive)
COC1=C(Br)C(=O)c2nc(-c3ccccn3)ccc2C1=O	> 5 (active)
COC1=C(I)C(=O)c2nc(C#N)ccc2C1=O	> 5 (active)
